Data as given in ChEMBL document CHEMBL5705892, “MK-2206, an allosteric Akt inhibitor, enhances antitumor efficacy by standard chemotherapeutic agents or molecular targeted drugs in vitro and in vivo” (Mol Cancer Ther, 2010).
Activity calls are given as the source filed them. The rule behind the calls is not given here.

Tests used:
NCI-H1993 = test: Induction of apoptosis in human NCI-H1993 cells assessed as fold induction of capsase-3/7 activity measured after 24 to 48 hrs in presence of gemcitabine by caspase-glo 3/7 assay; type: functional; conditions: time 24-48 hrs
NCI-H358 = test: Synergistic antiproliferative activity against human NCI-H358 cells assessed as combination index at ED50 measured after 72 hrs in presence of erlotinib by celltiter-glo assay; type: functional
NCI-H460 [1] = test: Synergistic antiproliferative activity against human NCI-H460 cells assessed as combination index at ED90 measured after 72 hrs in presence of 5-FU by celltiter-glo assay; type: functional
NCI-H460 [2] = test: Synergistic antiproliferative activity against human NCI-H460 cells assessed as combination index at ED50 measured after 72 hrs in presence of 5-FU by celltiter-glo assay; type: functional
A2780 [3] = test: Induction of apoptosis in carboplatin pretreated human A2780 cells assessed as increase in caspase-3/7 activity measured after 24 hrs by caspase-glo 3/7 assay; type: functional, cell-based; conditions: dose 0.0625-1 µM
[4] = biological target: RAC-alpha serine/threonine-protein kinase (Homo sapiens) (UniProt P31749); test: Inhibition of AKT phosphorylation at S473 residue in human NCI-H1993 cells at 3 umol/L measured after 4 to 24 hrs in presence of gemcitabine by MSD assay; conditions: time 4-24 hrs
RAC-alpha serine/threonine-protein kinase (Homo sapiens), sequence (P31749 whole entry): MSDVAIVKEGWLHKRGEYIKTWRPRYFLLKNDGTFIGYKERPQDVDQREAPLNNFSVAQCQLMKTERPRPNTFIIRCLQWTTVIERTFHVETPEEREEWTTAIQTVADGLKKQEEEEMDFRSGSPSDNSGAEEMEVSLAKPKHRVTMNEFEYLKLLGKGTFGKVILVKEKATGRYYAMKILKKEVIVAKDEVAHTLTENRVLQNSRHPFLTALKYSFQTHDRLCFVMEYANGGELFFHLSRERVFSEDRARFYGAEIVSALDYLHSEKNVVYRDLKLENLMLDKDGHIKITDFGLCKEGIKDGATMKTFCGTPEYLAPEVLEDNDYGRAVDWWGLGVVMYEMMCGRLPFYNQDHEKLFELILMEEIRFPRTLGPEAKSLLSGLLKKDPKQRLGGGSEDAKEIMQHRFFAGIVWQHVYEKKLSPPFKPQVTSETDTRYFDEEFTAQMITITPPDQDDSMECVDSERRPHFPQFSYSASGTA

NCI-H1703 = test: Induction of apoptosis in human NCI-H1703 cells assessed as fold induction of capsase-3/7 activity measured after 24 to 48 hrs in presence of carboplatin by caspase-glo 3/7 assay; type: functional; conditions: time 24-48 hrs
NCI-H460 [5] = test: Antitumor activity against human NCI-H460 cells xenografted in CD1 nude mouse assessed as reduction in tumor volume at 120 mg/kg, po administered 3 times per week for 2 weeks in presence of carboplatin by caliper method; type: functional, organism-based
How it was run: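 NCI-H460 cells were injected s.c. in Matrigel/PBS into CD1-nude mice (female in the carboplatin study). Mice were randomized at 0.2 cm³, n = 5. Carboplatin was given at 50 mg/kg or gemcitabine at 100 mg/kg, i.v. in saline, on days 0 and 7. MK-2206 (30% Captisol) was given at 120 mg/kg po on days 0, 2, 4, 7, 9, 11. Tumors measured by caliper twice weekly.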

NCI-H23 = test: Synergistic antiproliferative activity against human NCI-H23 cells assessed as fold change in erlotinib IC50 at 1 umol/L measured after 72 hrs in presence of erlotinib by celltiter-glo assay relative to erlotinib alone; type: functional; conditions: dose 1 µmol/L
A2780 [6] = test: Cell cycle arrest in human A2780 cells assessed as increase in accumulation of cells at sub-G1 phase at 0.12 to 3 umol/L measured after 72 hrs in presence of carboplatin by propidium iodide staining based flow cytometry relative to control; type: functional; conditions: dose 0.12-3 µmol/L, at 0.12 to 3 µM
A2780 [7] = test: Cell cycle arrest in human A2780 cells assessed as increase in accumulation of cells at sub-G1 phase measured after 72 hrs in presence of camptothecin by propidium iodide staining based flow cytometry; type: functional
NCI-H460 [8] = test: Synergistic antiproliferative activity against human NCI-H460 cells assessed as combination index at ED25 to ED90 measured after 72 hrs in presence of gemcitabine by celltiter-glo assay; type: functional
HCC827 = test: Synergistic antiproliferative activity against human HCC827 cells assessed as combination index at ED50 measured after 72 hrs in presence of erlotinib by celltiter-glo assay; type: functional
How it was run: (§1)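 Cells grown in RPMI 1640 with 10% heat-inactivated FBS at 37°C, 5% CO₂. Seeded at 2 to 3 × 10³ per well; drugs added 24 h later. […] Viability read as cellular ATP by CellTiter-Glo. CI calculated by Chou–Talalay from median-effect plots at ED50, ED75 and ED90.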

NCI-H460 [9] = test: Synergistic antiproliferative activity against human NCI-H460 cells assessed as combination index at ED75 measured after 72 hrs in presence of carboplatin by celltiter-glo assay; type: functional
NCI-H460 [10] = test: Synergistic antiproliferative activity against human NCI-H460 cells assessed as combination index at ED90 measured after 72 hrs in presence of doxorubicin by celltiter-glo assay; type: functional
UMC-11 = test: Induction of apoptosis in human UMC-11 cells assessed as fold induction of capsase-3/7 activity measured after 24 to 48 hrs in presence of gemcitabine by caspase-glo 3/7 assay; type: functional; conditions: time 24-48 hrs
SK-BR-3 [11] = test: Synergistic antiproliferative activity against human SK-BR-3 cells assessed as combination index at ED90 measured after 96 hrs in presence of lapatinib by celltiter-glo assay; type: functional
MDA-MB-468 = test: Synergistic antiproliferative activity against human MDA-MB-468 cells assessed as combination index at ED90 treated 24 hrs prior to lapatinib and measured after 72 hrs by celltiter-glo assay; type: functional; conditions: time 96 hrs
NCI-H460 [12] = test: Synergistic antiproliferative activity against human NCI-H460 cells assessed as combination index at ED50 measured after 72 hrs in presence of carboplatin by celltiter-glo assay; type: functional
HCC1954 = test: Synergistic antiproliferative activity against human HCC1954 cells assessed as combination index at ED50 measured after 96 hrs in presence of lapatinib by celltiter-glo assay; type: functional
NCI-N87 [13] = test: Synergistic antiproliferative activity against lapatinib pretreated human NCI-N87 cells assessed as combination index at ED90 measured after 72 hrs by celltiter-glo assay; type: functional
Calu-6 = test: Synergistic antiproliferative activity against human Calu-6 cells assessed as combination index at ED50 measured after 72 hrs in presence of erlotinib by celltiter-glo assay; type: functional; how it was run: as §1
SK-BR-3 [14] = test: Synergistic antiproliferative activity against human SK-BR-3 cells assessed as combination index at ED50 measured after 72 hrs in presence of lapatinib by celltiter-glo assay; type: functional
ZR-75-1 = test: Synergistic antiproliferative activity against human ZR-75-1 cells assessed as combination index at ED50 measured after 72 hrs in presence of docetaxel by celltiter-glo assay; type: functional
A-431 = test: Synergistic antiproliferative activity against human A-431 cells assessed as combination index at ED75 measured after 72 hrs in presence of erlotinib by celltiter-glo assay; type: functional
How it was run: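 Cells were seeded at 2–3 × 10³ per well in RPMI 1640 with 10% FBS. At 24 h, MK-2206 and the partner drug were added simultaneously at constant concentration ratios spanning each agent's IC₅₀, for 72 h. Growth was read as cellular ATP by CellTiter-Glo. CI was taken from median-effect plots of each agent alone and in combination (Chou–Talalay), at ED₅₀, ED₇₅ and ED₉₀.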

HCC70 = test: Synergistic antiproliferative activity against human HCC70 cells assessed as combination index at ED75 measured after 96 hrs in presence of lapatinib by celltiter-glo assay; type: functional
NCI-H661 = test: Synergistic antiproliferative activity against human NCI-H661 cells assessed as combination index at ED25 to ED90 measured after 72 hrs in presence of gemcitabine by celltiter-glo assay; type: functional
NCI-N87 [15] = test: Synergistic antiproliferative activity against human NCI-N87 cells assessed as combination index at ED50 measured after 72 hrs in presence of lapatinib by celltiter-glo assay; type: functional

## Cl.NC1(c2ccc(-c3nc4ccn5c(=O)[nH]nc5c4cc3-c3ccccc3)cc2)CCC1
NCI-H1993
  fold change (FC): 1.2
NCI-H358
  CI50: 0.44
NCI-H460 [1]
  CI90: 0.54
NCI-H460 [2]
  CI50: 0.66
A2780 [3]
  Activity: Dose-Dependent Effect
[4]
  inhibition: Active
NCI-H1703
  fold change (FC): 1.3
NCI-H460 [5]
  Activity: Active
NCI-H23
  Ratio IC50: 2.4
A2780 [6]
  Activity: >40%
A2780 [7]
  Activity: Dose-Dependent Effect
NCI-H460 [8]
  CI: 0.33
HCC827
  CI50: 0.39
NCI-H460 [9]
  CI75: 0.3
NCI-H460 [10]
  CI90: 0.17
UMC-11
  fold change (FC): 1.2
SK-BR-3 [11]
  CI90: 0.18
MDA-MB-468
  CI90: 0.18
NCI-H460 [12]
  CI50: 0.35
HCC1954
  CI50: 0.18
NCI-N87 [13]
  CI90: 0.18
Calu-6
  CI50: 0.49
SK-BR-3 [14]
  CI50: 0.43
ZR-75-1
  CI50: 0.1
A-431
  CI75: 0.21
HCC70
  CI75: 0.18
NCI-H661
  CI: 0.53
NCI-N87 [15]
  CI50: 0.45
